# From ChEMBL document CHEMBL3526151, “Reversible disulfide formation of the glutamate carboxypeptidase II inhibitor E2072 results in prolonged systemic exposures in vivo” (Drug Metab Dispos, 2012)
# How the values were obtained:
# [1] = AUC(0 to last) in Sprague-Dawley rat at 30 mg/kg, po administered via gavage measured under fasted conditions by LC-MS/MS analysis; type: ADME, organism-based; design: time 0 - last, dose 30 mg/kg, route oral; settings: plasma
# In short: (§1)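 Fasted male Sprague-Dawley rats (280–330 g) received 0.1, 1, 10 or 30 mg/kg by oral gavage in 50 mM HEPES buffered saline, pH 7.4. Blood drawn at 0.25–24 h into heparin/NEM tubes; plasma analyzed by LC-MS/MS. Cmax taken as observed. AUC by linear trapezoidal rule with extrapolation by λz. Cl/F and Vd/F reported. Mean ± S.D., n = 4–9.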
# [2] = Phase 1 metabolic stability in human liver microsomes assessed as compound remaining at 10 uM measured for 1 hr by LC-MS/MS analysis; type: ADME; settings: read-out: Stability
# In short: (§2)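 Liver microsomes (0.5 mg/ml) were incubated with 10 µM compound (final) in 100 mM potassium phosphate, pH 7.4. An NADPH-regenerating system was present: 1.3 mM NADPH, 3.3 mM glucose 6-phosphate, 3.3 mM MgCl2, 0.4 U/ml G6PDH and 50 µM sodium citrate. Runs were in duplicate, with samples taken up to 1 h and quenched with acetonitrile containing internal standard. Loss of compound was followed by LC-MS/MS.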
# [3] = AUC(0 to last) in Sprague-Dawley rat at 0.1 mg/kg, po administered via gavage measured under fasted conditions by LC-MS/MS analysis; type: ADME, organism-based; design: time 0 - last, dose 0.1 mg/kg, route oral; settings: plasma; in short: as §1
# [4] = Half life in Sprague-Dawley rat at 10 mg/kg, po administered via gavage measured under fed conditions by LC-MS/MS analysis; type: ADME, organism-based; design: dose 10 mg/kg, route oral; settings: in vivo
# [5] = Phase 1 metabolic stability in mouse liver microsomes assessed as compound remaining at 10 uM measured for 1 hr by LC-MS/MS analysis; type: ADME; settings: read-out: Stability; in short: as §2
# [6] = Phase 1 metabolic stability in rat liver microsomes assessed as compound remaining at 10 uM measured for 1 hr by LC-MS/MS analysis in absence of cofactors; type: ADME; settings: read-out: Stability
# In short: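 Cofactor-free controls were run for each microsomal incubation: 0.5 mg/ml liver microsomes with 10 µM compound, omitting cofactors, so that cofactor-independent degradation could be measured. Samples were taken up to 1 h, quenched with acetonitrile containing internal standard, and the percent remaining was determined by LC-MS/MS.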
# Rattus norvegicus = test: Apparent oral clearance in Sprague-Dawley rat at 0.1 mg/kg, po administered via gavage measured under fasted conditions by LC-MS/MS analysis; type: ADME, organism-based; design: dose 0.1 mg/kg, route oral; settings: in vivo; in short: as §1
# [7] = Phase 2 metabolic stability in rat liver microsomes assessed as compound remaining at 10 uM measured for 1 hr by LC-MS/MS analysis; type: ADME; settings: read-out: Stability
# In short: (§3)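 Glucuronidation in liver microsomes of the named species, 0.5 mg/ml protein, compound at 10 μM final, in 50 mM Tris-HCl pH 7.5 with 8 mM MgCl2 and 25 μg/ml alamethicin. Preincubated at 37°C, then started with 2 mM UDPGA (final); cofactor-free controls run alongside. Duplicate reactions, sampled up to 1 h, quenched with cold acetonitrile plus internal standard; disappearance followed by LC-MS/MS.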
# Cynomolgus monkey = test: Clearance in cynomolgus monkey at 5 mg/kg, iv administered as bolus injection by LC-MS/MS analysis; type: ADME, organism-based, Macaca fascicularis; design: dose 5 mg/kg, route intravenous; settings: in vivo
# In short: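 Cynomolgus monkeys (n = 3) given a 5 mg/kg intravenous bolus via cephalic or saphenous vein. Dosing solution in 50 mM HEPES, TCEP-treated. Arterial cannula blood collected up to 9 days into heparin/NEM tubes. Plasma assayed by LC-MS/MS. Noncompartmental analysis.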
# [8] = Apparent oral clearance in Sprague-Dawley rat at 1 mg/kg, po administered via gavage measured under fasted conditions by LC-MS/MS analysis; type: ADME, organism-based; design: dose 1 mg/kg, route oral; settings: in vivo; in short: as §1
# [9] = Phase 2 metabolic stability in mouse liver microsomes assessed as compound remaining at 10 uM measured for 1 hr by LC-MS/MS analysis; type: ADME; settings: read-out: Stability; in short: as §3
# [10] = Cmax in Sprague-Dawley rat at 1 mg/kg, po administered via gavage measured under fasted conditions by LC-MS/MS analysis; type: ADME, organism-based; design: dose 1 mg/kg, route oral; settings: in vivo; in short: as §1
# [11] = Protein binding in Sprague-Dawley rat serum at 10 uM after 1 hr by LC-MS/MS analysis; type: ADME, cell-free; settings: read-out: PB (converted)
# In short: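 Serum from the named species spiked to 10 μM and held 1 h at 37°C, then ultrafiltered through a 5000 Da cutoff device (45 min, 37°C, 1800g). Filtrate and unfiltered serum extracted and measured by LC-MS/MS; % bound = 100 − (Cu/Cs × 100).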
# [12] = Cmax in Sprague-Dawley rat liver at 10 mg/kg/day, po administered for 5 days measured per gm of tissue by LC-MS/MS analysis; type: ADME, organism-based; design: dose 10 mg/kg/day, route oral
# In short: (§4)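 Male Sprague-Dawley rats were dosed orally with 10 mg/kg/day, either once or daily for 5 days; n = 4 per group. Blood was taken by cardiac puncture and liver, kidney, brain and sciatic nerve were collected at 0–8 h post-dose. Tissues were homogenized in PBS containing NEM at equal volume per gram. NEM-derivatized analyte was extracted with methanol and quantified by LC-MS/MS (1–5000 ng/ml). Cmax is the observed value.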
# [13] = Apparent oral clearance in Sprague-Dawley rat at 30 mg/kg, po administered via gavage measured under fasted conditions by LC-MS/MS analysis; type: ADME, organism-based; design: dose 30 mg/kg, route oral; settings: in vivo; in short: as §1
# [14] = Cmax in Sprague-Dawley rat plasma at 10 mg/kg/day, po administered for 5 days by LC-MS/MS analysis; type: ADME, organism-based; design: dose 10 mg/kg/day, route oral; in short: as §4
# [15] = Cmax in Sprague-Dawley rat brain at 10 mg/kg/day, po administered for 5 days measured per gm of tissue by LC-MS/MS analysis; type: ADME, organism-based; design: dose 10 mg/kg/day, route oral; in short: as §4
# [16] = Cmax in Sprague-Dawley rat sciatic nerve at 10 mg/kg/day, po administered measured per gm of tissue for 5 days by LC-MS/MS analysis; type: ADME, organism-based; design: dose 10 mg/kg/day, route oral; in short: as §4
# [17] = Cmax in Sprague-Dawley rat at 10 mg/kg, iv by LC-MS/MS analysis; type: ADME, organism-based; design: dose 10 mg/kg, route intravenous; settings: in vivo
# In short: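 Male Sprague-Dawley rats dosed intravenously at 10 mg/kg (n = 6). Blood sampling extended to 7 days into heparin tubes containing NEM. Plasma assayed for parent and homodisulfide by LC-MS/MS, calibration range 1–5000 ng/ml. Noncompartmental analysis, t1/2 = 0.693/λz. Mean ± S.D.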
# [18] = Tmax in Sprague-Dawley rat at 10 mg/kg, po administered via gavage measured under fasted conditions by LC-MS/MS analysis; type: ADME, organism-based; design: dose 10 mg/kg, route oral; settings: in vivo
# In short: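 Jugular-cannulated male Sprague-Dawley rats, 280–330 g, fasted overnight to 4 h post-dose. Single dose in 50 mM HEPES-buffered saline pH 7.4, by oral gavage or as tail-vein i.v. bolus. Blood into heparin/NEM tubes at 0–24 h. Plasma measured by LC-MS/MS; noncompartmental analysis; Tmax observed; Vd = dose/(AUCinf·λz).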
# [19] = Apparent volume of distribution in Sprague-Dawley rat at 10 mg/kg, po administered via gavage measured under fed conditions by LC-MS/MS analysis; type: ADME, organism-based; design: dose 10 mg/kg, route oral; settings: in vivo
# In short: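 Nonfasted male Sprague-Dawley rats given a single 10 mg/kg oral dose in 50 mM HEPES buffered saline, pH 7.4. Plasma collected 0.25–24 h into heparin/NEM tubes and assayed by LC-MS/MS. Noncompartmental parameters derived, including Cl/F and Vd/F. Mean ± S.D., n = 6–9.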
# [20] = Apparent volume of distribution in Sprague-Dawley rat at 10 mg/kg, po administered via gavage measured under fasted conditions by LC-MS/MS analysis; type: ADME, organism-based; design: dose 10 mg/kg, route oral; settings: in vivo; in short: as §1
structure (smiles),measurement,setting,value
O=C(O)c1cccc(-c2cccc(CCS)c2C(=O)O)c1,AUC(0-t),[1],76100 ng·h/mL
same,"remaining at 1 h, 10 µM",[2],> 90%
same,AUC(0-t),[3],268 ng·h/mL
same,half-life,[4],2.75 h
same,"remaining at 1 h, 10 µM",[5],> 90%
same,"remaining at 1 h, 10 µM",[6],> 90%
same,CL/F,Rattus norvegicus,8.5 mL/min/kg
same,"remaining at 1 h, 10 µM",[7],> 90%
same,CL,Cynomolgus monkey,0.367 mL/min/kg
same,CL/F,[8],5.5 mL/min/kg
same,"remaining at 1 h, 10 µM",[9],> 90%
same,Cmax,[10],1100 ng/mL
same,"fraction unbound at 1 h, 10 µM",[11],0.025
same,Cmax,[12],457 ng/g
same,CL/F,[13],8.5 mL/min/kg
same,Cmax,[14],6080 ng/mL
same,Cmax,[15],32.4 ng/g
same,Cmax,[16],165 ng/g
same,Cmax,[17],57200 ng/mL
same,Tmax,[18],1.03 h
same,Vd/F,[19],1.09 L/kg
same,Vd/F,[20],1.44 L/kg
